According to ChEMBL document CHEMBL1151692, “Substituted hippurates and hippurate analogs as substrates and inhibitors of peptidylglycine alpha-hydroxylating monooxygenase (PHM)” (Bioorg Med Chem, 2008):
Active and inactive are the calls of the source. No cut-off for these calls is given here.

Columns and labels:
[1] = target: peptidylglycine alpha-amidating monooxygenase (Rattus norvegicus) (UniProt P14925); assay: Inhibition of rat peptidylamidoglycolate lyase assessed as ascorbate-independent dealkylation of alpha-hydroxy-hipurate; set-up: concentration or dose not given beside the values; conditions: concentration not given here
DU-145 [2] = assay: Antiproliferative activity against human DU145 cells at 100 uM by trypan blue assay; assay type: functional
DU-145 [3] = assay: Antiproliferative activity against human DU145 cells at 10 uM after 48 hrs by trypan blue assay; assay type: functional, cell-based
Method in brief: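 DU 145 cells plated at 50,000 per well, allowed 24 h to adhere, then given medium containing 10 μM 4-HPR as positive control. Viable cells counted by trypan blue exclusion on a hemacytometer, with growth read at 48 h.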

SMILES | inhibition [1] | inhibition at 100 µM (DU-145 [2]) | Activity (DU-145 [3])
CCOC(=O)CSC(=S)c1ccc(C)cc1 | < 5% | ≤ 10% | –
CC1=C(/C=C/C(C)=C/C=C/C(C)=C/C(=O)Nc2ccc(O)cc2)C(C)(C)CCC1 | – | – | Active
